For one series, the system named is Diutina rugosa. In words: Antifungal activity Candida rugosa DSM 2031 by two-fold dilution method. The class given is functional. The method in brief: (§1)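 Serial two-fold broth microdilution MIC per CLSI M27-A3, in RPMI-1640 without bicarbonate, with L-glutamine, 2% glucose and 3.45% MOPS, pH 7.0. Conjugates tested at 512–1 µg mL-1, 5-FC at 64–0.125 µg mL-1. Strains maintained at 30 °C in YPD medium and stored on YPD agar.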

The test system of series [1] is Meyerozyma guilliermondii. In words: Antifungal activity Candida guilliermondii DSM 11947 by two-fold dilution method. The class given is functional. A digest of the protocol: as §1
In series [2] the test system is Candida albicans. In words: Antifungal activity Candida albicans ATCC 10231 by two-fold dilution method. Format: functional. A digest of the protocol: as §1
The next series has as its system Nakaseomyces glabratus. In words: Antifungal activity Candida glabrata DSM 11226 by two-fold dilution method. The class given is functional. A digest of the protocol: as §1
Another series deals with Pichia kudriavzevii. Briefly: Antifungal activity Candida krusei DSM 6128 by two-fold dilution method. The class given is functional. A digest of the protocol: as §1
A further series deals with Kluyveromyces marxianus. In words: Antifungal activity Candida pseudotropicalis KKP 324 by two-fold dilution method. The class given is functional. A digest of the protocol:
as §1

Another series relates to Debaryomyces hansenii. In words: Antifungal activity Candida famata DSM 3428 by two-fold dilution method. Format: functional. The method in brief:
as §1

The test system of a further series is Candida parapsilosis. Briefly: Antifungal activity Candida parapsilosis DSM 5784 by two-fold dilution method. The conditions noted are these: Lodderomyces parapsilosis. Format: functional. A digest of the protocol: as §1
Series [3] is described as follows: Induction of hemolysis in human RBC at upto 200 ug/ml incubated for 30 mins by absorbance based microplate reader analysis relative to control. The class given is toxicity, cell-based, Erythrocyte. To be noted: human red blood cells (erythrocytes), up to 200 µg/mL. The method in brief:
(§2)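 Human erythrocytes at 2 × 10^7 cells mL-1 in saline, exposed to two-fold dilutions from DMSO stocks (final 200–0.4 µg mL-1), 37 °C, 30 min, then centrifuged. Hemoglobin in supernatant read at A540. Percent hemolysis scaled between DMSO (0%) and Triton X-100 (100%) controls. EH50 interpolated as the concentration giving 50% of the positive-control A540.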

Series [4] can be described thus: Induction of hemolysis in human RBC incubated for 30 mins by absorbance based microplate reader analysis. To be noted: human red blood cells (erythrocytes). The class given is toxicity, cell-based, Erythrocyte. A digest of the protocol: as §2
Series [5] has as its system Candida albicans. Briefly: Antifungal activity Candida albicans ATCC 10231 at 512 ug/ml by two-fold dilution method. To be noted: dose 512.0 µg/ml. Format: functional, organism-based. The method in brief: as §1
A short description of series [6]: Drug localization in cytoplasm of Candida cells measured after 1 hr by confocal microscopy based analysis. Format: ADME, cell-based. A digest of the protocol: (§3)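 Candida from overnight YPD culture were washed, grown in RPMI-1640 at 30 °C with shaking from OD660 0.1 to 0.3, then resuspended in PBS to OD660 0.2. Fluorescent conjugate added to 50 µg mL-1 final and incubated at 30 °C, 150 rpm. Samples taken over time, washed 4× in PBS, imaged by confocal microscopy (ex 438, em 527 nm).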

Series [7] can be described thus: Drug uptake in Candida glabrata cells assessed as increase in number of cells emitting green fluorescence measured after 10 to 30 mins by fluorescence based analysis. The class given is ADME, cell-based. To be noted: nakaseomyces glabratus; time 10-30 min. The method in brief: as §3

In brackets after ≈: the same amount, converted by molar mass. Activity calls are given as the source filed them. The rule behind the calls is not given here.

The record followed here is ChEMBL document CHEMBL5360548, “Fatty acids as molecular carriers in cleavable antifungal conjugates” (Eur J Med Chem, 2023).

In the case of `CCCCCCCCCCCCCCCC(=O)Oc1cc(C)cc(C)c1C(C)(C)CC(=O)Oc1ncc(F)c(N)n1`, the MIC (as a rule, the lowest concentration found to suppress growth) against Diutina rugosa was 64 µg/mL (≈ 112 µM); in series [1], 32 µg/mL (≈ 56 µM); against Candida albicans [2], 16 µg/mL (≈ 28 µM); in the series with Nakaseomyces glabratus it was 8 µg/mL (≈ 14 µM); in the series on Pichia kudriavzevii, over 512 µg/mL; in the series on Kluyveromyces marxianus, 128 µg/mL (≈ 224 µM). Further, the MIC against Debaryomyces hansenii came out at 16 µg/mL (≈ 28 µM); with Candida parapsilosis, 8 µg/mL (≈ 14 µM). In addition, the hemolysis at 0.5 h in series [3] was under 5%.

Take `C[C@@H]1[C@H](O)[C@@H](C)/C=C/C=C/C=C/C=C/C=C/C=C/C=C/[C@H](O[C@@H]2O[C@H](C)[C@@H](O)[C@H](N)[C@@H]2O)C[C@@H]2O[C@](O)(C[C@@H](O)C[C@@H](O)[C@H](O)CC[C@@H](O)C[C@@H](O)CC(=O)O[C@H]1C)C[C@H](O)[C@H]2C(=O)O` [AMPHOTERICIN B]: the HC50 (usually the concentration giving 50% haemolysis) at 0.5 h in [4] worked out at 3.46 µg/mL.

Regarding `CCCCCCCCCCCC(=O)Oc1cc(C)cc(C)c1C(C)(C)CC(=O)Oc1ncc(F)c(N)n1`, the MIC was 16 µg/mL (≈ 31 µM) in the series with Diutina rugosa; 8 µg/mL (≈ 15.5 µM) in series [1]; 8 µg/mL (≈ 15.5 µM) in the series with Candida albicans [2]; 4 µg/mL (≈ 7.76 µM) in the series with Nakaseomyces glabratus; 256 µg/mL (≈ 496 µM) against Pichia kudriavzevii; 64 µg/mL (≈ 124 µM) with Kluyveromyces marxianus. Moreover, the MIC against Debaryomyces hansenii and in the series on Candida parapsilosis was 4 µg/mL (≈ 7.76 µM) in each case. In series [3], the hemolysis at 0.5 h was under 5%.

Take `CCCCCCCCCCCCCC(=O)Oc1cc(C)cc(C)c1C(C)(C)CC(=O)Oc1ncc(F)c(N)n1`: the MIC in the series on Diutina rugosa came to 16 µg/mL (≈ 29.4 µM); in series [1], 8 µg/mL (≈ 14.7 µM); in the series with Candida albicans [2] it was 4 µg/mL (≈ 7.36 µM); in the series with Nakaseomyces glabratus, 2 µg/mL (≈ 3.68 µM); in the series on Pichia kudriavzevii, 512 µg/mL (≈ 942 µM); in the series with Kluyveromyces marxianus it was 32 µg/mL (≈ 58.9 µM). In addition, the MIC with Debaryomyces hansenii and in the series with Candida parapsilosis was 4 µg/mL (≈ 7.36 µM) in each case. Further, the hemolysis at 0.5 h in [3] is under 5%.

In the case of `CC(=O)Oc1cc(C)cc(C)c1C(C)(C)CC(=O)Oc1ncc(F)c(N)n1`, the MIC in the series on Diutina rugosa was 32 µg/mL (≈ 85.2 µM); in series [1], 16 µg/mL (≈ 42.6 µM); in the series with Candida albicans [2], 16 µg/mL (≈ 42.6 µM); against Nakaseomyces glabratus it was 8 µg/mL (≈ 21.3 µM); with Pichia kudriavzevii it was over 512 µg/mL; with Kluyveromyces marxianus, 64 µg/mL (≈ 170 µM). Also, the MIC in the series with Debaryomyces hansenii came out at 8 µg/mL (≈ 21.3 µM); against Candida parapsilosis, 4 µg/mL (≈ 10.7 µM). In series [3], the hemolysis at 0.5 h is under 5%.

As to `CCCCCCCCCCCCCC(=O)Oc1cc(C)cc(C)c1C(C)(C)CC(=O)NCCNc1ccc2c3c(cccc13)C(=O)N(CCCC)C2=O`, the result with Candida albicans [5] was inactive.

In the case of `CCCCCCCCCCCCCCCCCC(=O)Oc1cc(C)cc(C)c1C(C)(C)CC(=O)Oc1ncc(F)c(N)n1`, the MIC in the series with Diutina rugosa was over 512 µg/mL; in series [1], 256 µg/mL (≈ 427 µM); in the series on Candida albicans [2] it was 128 µg/mL (≈ 213 µM); against Nakaseomyces glabratus, 32 µg/mL (≈ 53.3 µM); against Pichia kudriavzevii, over 512 µg/mL; against Kluyveromyces marxianus, 512 µg/mL (≈ 854 µM). Also, the MIC in the series with Debaryomyces hansenii was found to be 256 µg/mL (≈ 427 µM); against Candida parapsilosis, 128 µg/mL (≈ 213 µM). In [3], the hemolysis at 0.5 h was under 5%.

Take `Nc1nc(=O)[nH]cc1F` [FLUCYTOSINE]: the MIC was 2 µg/mL (≈ 15.5 µM) against Diutina rugosa; 0.5 µg/mL (≈ 3.87 µM) in series [1]; 1 µg/mL (≈ 7.75 µM) against Candida albicans [2]; 0.5 µg/mL (≈ 3.87 µM) in the series on Nakaseomyces glabratus; over 512 µg/mL in the series on Pichia kudriavzevii; 1 µg/mL (≈ 7.75 µM) in the series on Kluyveromyces marxianus. The MIC with Debaryomyces hansenii was 1 µg/mL (≈ 7.75 µM); against Candida parapsilosis, 2 µg/mL (≈ 15.5 µM).

With `CCCCN1C(=O)c2cccc3c(NCCNC(=O)CC(C)(C)c4c(C)cc(C)cc4OC(C)=O)ccc(c23)C1=O`, the result in the series with Candida albicans [5] was inactive.

As to `CCCCCCCC(=O)Oc1cc(C)cc(C)c1C(C)(C)CC(=O)NCCNc1ccc2c3c(cccc13)C(=O)N(CCCC)C2=O`, the result in the series on Candida albicans [5] was inactive. Also, the Drug uptake entry in series [6] and in series [7] was “Active” throughout.

In the case of `CCCCCCCCCCCCCCCCCC(=O)Oc1cc(C)cc(C)c1C(C)(C)CC(=O)NCCNc1ccc2c3c(cccc13)C(=O)N(CCCC)C2=O`, the outcome with Candida albicans [5] was inactive.

In the case of `CCCCCCCCCC(=O)Oc1cc(C)cc(C)c1C(C)(C)CC(=O)NCCNc1ccc2c3c(cccc13)C(=O)N(CCCC)C2=O`, the outcome with Candida albicans [5] was inactive.

`CCCCCCCCCCCC(=O)Oc1cc(C)cc(C)c1C(C)(C)CC(=O)NCCNc1ccc2c3c(cccc13)C(=O)N(CCCC)C2=O`: the outcome in the series with Candida albicans [5] was inactive.

As for `CCCCCCCCCCCCCCCC(=O)Oc1cc(C)cc(C)c1C(C)(C)CC(=O)NCCNc1ccc2c3c(cccc13)C(=O)N(CCCC)C2=O`, the result with Candida albicans [5] was inactive.

Turning to `CCCCCCCCCC(=O)Oc1cc(C)cc(C)c1C(C)(C)CC(=O)Oc1ncc(F)c(N)n1`, the MIC was 16 µg/mL (≈ 32.8 µM) against Diutina rugosa; 8 µg/mL (≈ 16.4 µM) in [1]; 8 µg/mL (≈ 16.4 µM) in the series on Candida albicans [2]; 4 µg/mL (≈ 8.2 µM) against Nakaseomyces glabratus; 256 µg/mL (≈ 525 µM) in the series on Pichia kudriavzevii; 32 µg/mL (≈ 65.6 µM) with Kluyveromyces marxianus. The MIC against Debaryomyces hansenii came to 8 µg/mL (≈ 16.4 µM); in the series with Candida parapsilosis it was 4 µg/mL (≈ 8.2 µM). For the same compound, the hemolysis at 0.5 h in series [3] was under 5%.

`CCCCCCCC(=O)Oc1cc(C)cc(C)c1C(C)(C)CC(=O)Oc1ncc(F)c(N)n1`: the MIC against Diutina rugosa came out at 16 µg/mL (≈ 34.8 µM); in series [1] it was 8 µg/mL (≈ 17.4 µM); in the series with Candida albicans [2], 8 µg/mL (≈ 17.4 µM); in the series with Nakaseomyces glabratus, 2 µg/mL (≈ 4.35 µM); in the series with Pichia kudriavzevii it was 128 µg/mL (≈ 279 µM); in the series on Kluyveromyces marxianus it was 32 µg/mL (≈ 69.6 µM). Also, the MIC in the series with Debaryomyces hansenii and against Candida parapsilosis was 4 µg/mL (≈ 8.7 µM) throughout. The compound also showed a hemolysis at 0.5 h in series [3] of under 5%.
